The experiment relates to HeLa. Put plainly: Cytotoxicity against human HeLa cells after […] by MTT assay. In kind it is functional, cell-based. The essentials:
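MTT read-out on HeLa cells, with an adriamycin positive control. Each determination was run in triplicate and reported as mean ± SEM. The 50% inhibitory concentration was obtained by interpolating concentration–inhibition curves.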

For the setting “Homo sapiens, HeLa”, `CO[C@]12C=C3C(=O)c4c(O)c5c(c(CC=C(C)C)c4O[C@@]34[C@@H](C1)C(C)(C)O[C@@]4(C/C=C(/C)C(=O)O)C2=O)O[C@](C)(CCC=C(C)C)C=C5` yielded an IC50 of 0.93 µM.

Regarding `CC(C)=CCC/C(C)=C/Cc1c(O)c(CC=C(C)C)c2c(c1O)C(=O)C1C=CCC3C(C)(C)OC4(CC=C(C)C(=O)O4)C13O2` (stereo unspecified), where the note is “Homo sapiens, HeLa”, the IC50 was 8.68 µM. Compared with the last compound, the IC50 is about 9.3-fold higher.

Consider `COC(=O)/C(C)=C\C[C@@]12OC(C)(C)[C@@H]3C[C@@H](CC4C(=O)c5c(O)c6c(c(CC=C(C)C)c5O[C@]431)OC(C)(C)C=C6)C2=O` (stereo partly specified), for which the 50% inhibitory concentration (IC50) (Homo sapiens, HeLa) was 111 µM.

In the case of `CC(C)=CCc1c2c(c(O)c3c1O[C@]14C(=C[C@@H]5C[C@H]1C(C)(C)O[C@@]4(C/C=C(/C)C(=O)O)C5=O)C3=O)C=CC(C)(CC/C=C/C(C)(C)O)O2` (stereo partly specified) [OXYGAMBOGIC ACID], under “Homo sapiens, HeLa”, the IC50 came out at 1.91 µM.

Regarding `CC(C)=CCc1c2c(c(O)c3c1OC(C)(C)C1CCC(C)=CC31)C(=O)C1=C[C@@H]3C[C@H]4C(C)(C)O[C@@](C/C=C(/C)C(=O)O)(C3=O)[C@@]14O2` (stereo partly specified) [GAMBOGEFIC ACID], the half-maximal inhibitory concentration (IC50) (Homo sapiens, HeLa) came to 0.56 µM.

For the setting “Homo sapiens, HeLa”, `CO[C@]12C=C3C(=O)c4c(O)c5c(c(CC=C(C)C)c4O[C@@]34[C@@H](C1)C(C)(C)O[C@@]4(C/C=C(/C)C(=O)O)C2=O)O[C@@](C)(CCC=C(C)C)C=C5` returned a concentration for half-maximal inhibition (IC50) of 0.85 µM. Against the preceding compound, the IC50 is about 1.5-fold higher.

As to `CC(C)=CCC/C(C)=C/COc1cc(O)c2c(c1CC=C(C)C)O[C@]13C(=C[C@@H]4C[C@H]1C(C)(C)O[C@@]3(CC=C(C)C)C4=O)C2=O`, the concentration for half-maximal inhibition (IC50) (Homo sapiens, HeLa) stood at 4.09 µM. Against the preceding compound, the IC50 is about 4.8-fold higher.

For the compound `CC(C)=CCC/C(C)=C/Cc1c(O)c(CC=C(C)C)c2c(c1O)C(=O)C1C(O)[C@@H]3C[C@H]4C(C)(C)O[C@@](C/C=C(/C)C(=O)O)(C3=O)[C@@]14O2` (stereo partly specified), under “Homo sapiens, HeLa”, inhibition was half-maximal at 5.08 µM (IC50).

Under “Homo sapiens, HeLa”, `CO[C@]12C=C3C(=O)c4c(O)c5c(c(CC=C(C)C)c4O[C@@]34[C@@H](C1)C(C)(C)O[C@@]4(C/C=C(/C)CO)C2=O)OC(C)(C)C=C5` came in with a 50% inhibitory concentration (IC50) of 1.21 µM.

For the setting “Homo sapiens, HeLa”, `CC(C)=CCC/C(C)=C/Cc1c(O)c2c(c3c1O[C@@H](C(C)(C)O)C3)O[C@]13C(=C[C@@H]4C[C@H]1C(C)(C)O[C@@]3(C/C=C(/C)C(=O)O)C4=O)C2=O` [GAMBOGENIFIC ACID] had an IC50 of 1.79 µM.

Regarding `CC(C)=CCCC1(C)C=Cc2c(O)c3c(c(CC=C(C)C)c2O1)O[C@]12C(C3=O)C(O)[C@@H]3C[C@H]1C(C)(C)O[C@@]2(C/C=C(/C)C(=O)O)C3=O` (stereo in doubt; 13), the IC50 (Homo sapiens, HeLa) was determined as 0.64 µM.

`C=C(C)C1CCC2(C)CC1c1c(O)c3c(c(CC=C(C)C)c1O2)O[C@]12C(=C[C@]4(OC)C[C@H]1C(C)(C)O[C@@]2(C/C=C(/C)C(=O)O)C4=O)C3=O` (stereo partly specified) yielded a half-maximal inhibitory concentration (IC50) (Homo sapiens, HeLa) of 0.91 µM.

Take `CC(C)=CCc1c2c(c(O)c3c1O[C@]14C(C3=O)[C@@H](O)[C@@H]3C[C@H]1C(C)(C)O[C@@]4(C/C=C(/C)C(=O)O)C3=O)C=CC(C)(C)O2` (stereo partly specified): the IC50 (Homo sapiens, HeLa) stood at 1.71 µM. This IC50 is about 1.9-fold higher than that of the compound before.

In turn, `CC(C)=CCCC1(C)C=Cc2c(O)c3c(c(CC=C(C)C)c2O1)O[C@]12C(C3=O)C(O)[C@@H]3C[C@H]1C(C)(C)O[C@@]2(C/C=C(/C)C(=O)O)C3=O` (stereo in doubt; 14) registered an IC50 (hela) of 0.63 µM. This counts as sub-micromolar.

Under “Homo sapiens, HeLa”, `COc1cccc2c1C(=O)c1c(O)c3c(c(O)c1C2=O)C[C@@](O)(C(=O)CO)C[C@@H]3O[C@H]1C[C@H](N)[C@H](O)[C@H](C)O1` [DOXORUBICIN] gave an IC50 of 0.41 µM.

Turning to `CC(C)=CCC[C@]1(C)C=Cc2c(O)c3c(c(CC=C(C)C)c2O1)O[C@]12C(=C[C@@H]4C[C@H]1C(C)(C)O[C@@]2(C/C=C(/C)C(=O)O)C4=O)C3=O` [GAMBOGIC ACID], the midpoint of inhibition (Homo sapiens, HeLa), the IC50, lay at 0.7 µM.
